Laboratory results from ChEMBL document CHEMBL3734698, “1H-Pyrazolo[3,4-g]hexahydro-isoquinolines as potent GR antagonists with reduced hERG inhibition and an improved pharmacokinetic profile” (Bioorg Med Chem Lett, 2015).
Active and inactive are the calls of the source. The calls are words filed in the database; no cut-off is given here.

Experiments:
[1] = target: T1, Glucocorticoid receptor (Homo sapiens, UniProt P04150); assay: Antagonist activity at glucocorticoid receptor in human HepG2 cells assessed as inhibition of glucocorticoid-induced TAT activity after 24 hrs; format: cell-based
T1 sequence (P04150 whole entry): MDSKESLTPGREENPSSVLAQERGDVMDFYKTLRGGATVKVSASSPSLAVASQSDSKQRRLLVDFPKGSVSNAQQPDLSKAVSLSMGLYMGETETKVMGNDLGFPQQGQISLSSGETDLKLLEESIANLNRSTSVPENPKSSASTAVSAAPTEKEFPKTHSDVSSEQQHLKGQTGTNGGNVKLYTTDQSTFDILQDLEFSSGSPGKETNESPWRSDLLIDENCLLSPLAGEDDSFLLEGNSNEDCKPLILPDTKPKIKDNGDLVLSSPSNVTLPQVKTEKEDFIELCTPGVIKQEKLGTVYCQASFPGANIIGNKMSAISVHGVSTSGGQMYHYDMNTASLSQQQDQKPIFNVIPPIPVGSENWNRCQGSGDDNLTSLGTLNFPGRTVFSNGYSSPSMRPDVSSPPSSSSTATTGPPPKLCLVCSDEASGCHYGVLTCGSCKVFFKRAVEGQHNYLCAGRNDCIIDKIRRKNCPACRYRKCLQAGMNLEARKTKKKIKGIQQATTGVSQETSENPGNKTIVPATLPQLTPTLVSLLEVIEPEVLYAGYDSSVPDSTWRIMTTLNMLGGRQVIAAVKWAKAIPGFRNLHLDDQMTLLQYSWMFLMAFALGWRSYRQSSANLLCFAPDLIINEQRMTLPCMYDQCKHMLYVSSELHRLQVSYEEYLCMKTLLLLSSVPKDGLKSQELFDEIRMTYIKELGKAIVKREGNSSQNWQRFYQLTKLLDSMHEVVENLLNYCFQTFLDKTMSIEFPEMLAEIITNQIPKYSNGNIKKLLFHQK

[2] = target: T1, Glucocorticoid receptor; assay: Binding affinity to human recombinant glucocorticoid receptor by fluorescence polarization assay
[3] = target: T2, hERG (KCNH2) (Homo sapiens, UniProt Q12809); assay: Inhibition of human ERG at 1 uM by patch clamp technique
[4] = target: T2, hERG (KCNH2); assay: Inhibition of human ERG at 10 uM by patch clamp technique
[5] = system: Rattus norvegicus; assay: Reduction in olanzapine-induced weight gain in rat at 20 mg/kg, po bid administered for 21 days measured from day 4 of compound dosing; format: functional, organism-based
[6] = target: Voltage-gated inwardly rectifying potassium channel KCNH2 (Homo sapiens, UniProt Q12809); assay: Inhibition of human ERG by patch clamp technique
[7] = target: T3, Glucocorticoid receptor (Rattus norvegicus) (UniProt P06536); assay: (§1) Antagonist activity at glucocorticoid receptor in rat primary hepatocytes assessed as inhibition of glucocorticoid-induced TAT activity; format: cell-based; conditions: Hepatocyte
T3 sequence (whole entry): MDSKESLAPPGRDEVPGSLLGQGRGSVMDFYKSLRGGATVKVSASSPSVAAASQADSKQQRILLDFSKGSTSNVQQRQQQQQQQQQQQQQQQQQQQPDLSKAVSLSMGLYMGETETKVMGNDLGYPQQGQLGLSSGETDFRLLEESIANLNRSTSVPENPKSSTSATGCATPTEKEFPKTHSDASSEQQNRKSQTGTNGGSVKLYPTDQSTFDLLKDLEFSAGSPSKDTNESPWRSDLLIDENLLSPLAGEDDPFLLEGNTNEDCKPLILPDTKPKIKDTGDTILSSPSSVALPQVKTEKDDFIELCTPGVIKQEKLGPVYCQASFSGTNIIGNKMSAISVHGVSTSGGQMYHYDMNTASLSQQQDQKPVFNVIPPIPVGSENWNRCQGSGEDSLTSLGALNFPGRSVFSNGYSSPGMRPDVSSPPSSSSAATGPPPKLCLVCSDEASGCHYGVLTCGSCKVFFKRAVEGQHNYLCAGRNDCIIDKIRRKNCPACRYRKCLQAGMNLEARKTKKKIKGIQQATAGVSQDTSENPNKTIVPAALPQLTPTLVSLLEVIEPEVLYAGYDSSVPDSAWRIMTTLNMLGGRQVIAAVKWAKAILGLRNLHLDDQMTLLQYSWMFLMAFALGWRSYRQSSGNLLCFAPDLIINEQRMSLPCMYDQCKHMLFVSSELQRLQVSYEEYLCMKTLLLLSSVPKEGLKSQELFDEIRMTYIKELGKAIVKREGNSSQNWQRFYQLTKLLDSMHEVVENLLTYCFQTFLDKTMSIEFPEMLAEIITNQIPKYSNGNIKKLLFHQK
Summary of the method: (§2)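 Glucocorticoid receptor antagonism was measured as blockade of dexamethasone-induced tyrosine amino transferase (TAT) activity. Cells were rat H4IIEC3 cells or primary hepatocytes from rat or cynomolgus monkey, as the line specifies.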

[8] = target: T4, Glucocorticoid receptor (Rattus norvegicus, UniProt P06536); assay: as §1; format: cell-based, Hepatocyte; summary of the method: as §2
T4 sequence (P06536 whole entry): T3 sequence (whole entry)

[9] = Cmax in rat at 5 mg/kg, po; format: ADME, organism-based; design: dose 5 mg/kg, route oral; conditions: in vivo
Summary of the method: (§3)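 Rat pharmacokinetics: oral dosing at 5 mg/kg in 10% DMSO in 0.5% aqueous methyl cellulose. Intravenous dosing at 1 mg/kg in 10% DMSO, 45% PEG400 and 45% propylene glycol. Plasma Cmax was taken after the oral dose and clearance after the iv dose, and oral bioavailability was derived.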

[10] = target: T4, Glucocorticoid receptor; assay: Antagonist activity at glucocorticoid receptor in rat H4IIEC3 cells assessed as glucocorticoid-induced TAT activity; format: cell-based; summary of the method: as §2
[11] = system: Rattus norvegicus; assay: Reduction in cortisone-induced glucose level in rat at 30 mg/kg, po bid; format: functional, organism-based
Summary of the method: (§4)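 Rats received cortisone 30 mg/kg sc once daily for six days. Test agent was given orally twice daily at 30 mg/kg. Glucose and insulin levels were compared with cortisone-only and no-cortisone controls, with mifepristone at the same oral regimen as positive control.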

[12] = system: Rattus norvegicus; assay: Reduction in cortisone-induced insulin level in rat at 30 mg/kg, po bid; format: functional, organism-based; summary of the method: as §4
[13] = Clearance in rat at 1 mg/kg, iv; format: ADME, organism-based; conditions: in vivo; summary of the method: as §3
[14] = target: T1, Glucocorticoid receptor; assay: Antagonist activity at glucocorticoid receptor in human primary hepatocytes assessed as inhibition of glucocorticoid-induced TAT activity; format: cell-based, Hepatocyte
Summary of the method: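 Primary human hepatocytes stimulated with dexamethasone to induce tyrosine amino transferase (TAT) activity. Compounds were tested for their ability to block this dexamethasone effect as a measure of GR antagonism. They were also run without dexamethasone to check for TAT induction, a measure of GR agonism. Read-out was TAT activity, reported as K_i.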

[15] = Antagonist activity at glucocorticoid receptor in cynomolgus monkey primary hepatocytes assessed as inhibition of glucocorticoid-induced TAT activity; format: cell-based, Macaca fascicularis; conditions: hepatocyte; summary of the method: as §2
[16] = target: T4, Glucocorticoid receptor; assay: Agonist activity at glucocorticoid receptor in rat primary hepatocytes assessed as inhibition of glucocorticoid-induced TAT activity; format: cell-based, Hepatocyte
[17] = Agonist activity at glucocorticoid receptor in dog primary hepatocytes assessed as […] TAT activity; format: cell-based; conditions: Canis lupus familiaris, Hepatocyte
[18] = Oral bioavailability in rat at 5 mg/kg; format: ADME, organism-based; conditions: in vivo; summary of the method: as §3
[19] = target: T3, Glucocorticoid receptor (Rattus norvegicus); assay: Antagonist activity at glucocorticoid receptor in rat primary hepatocytes assessed as inhibition of glucocorticoid-induced TAT activity relative to control; format: cell-based; conditions: Hepatocyte; summary of the method: as §2
[20] = system: Hepatocyte; assay: Antagonist activity at glucocorticoid receptor in cynomolgus monkey primary hepatocytes assessed as inhibition of glucocorticoid-induced TAT activity relative to control; format: cell-based; conditions: Macaca fascicularis; summary of the method: as §2
[21] = target: T3, Glucocorticoid receptor (Rattus norvegicus); assay: Agonist activity at glucocorticoid receptor in rat primary hepatocytes assessed as inhibition of glucocorticoid-induced TAT activity relative to control; format: cell-based; conditions: Hepatocyte
[22] = system: Hepatocyte; assay: Agonist activity at glucocorticoid receptor in dog primary hepatocytes assessed as […] TAT activity relative to control; format: cell-based; conditions: Canis lupus familiaris

T2 sequence (Q12809 whole entry): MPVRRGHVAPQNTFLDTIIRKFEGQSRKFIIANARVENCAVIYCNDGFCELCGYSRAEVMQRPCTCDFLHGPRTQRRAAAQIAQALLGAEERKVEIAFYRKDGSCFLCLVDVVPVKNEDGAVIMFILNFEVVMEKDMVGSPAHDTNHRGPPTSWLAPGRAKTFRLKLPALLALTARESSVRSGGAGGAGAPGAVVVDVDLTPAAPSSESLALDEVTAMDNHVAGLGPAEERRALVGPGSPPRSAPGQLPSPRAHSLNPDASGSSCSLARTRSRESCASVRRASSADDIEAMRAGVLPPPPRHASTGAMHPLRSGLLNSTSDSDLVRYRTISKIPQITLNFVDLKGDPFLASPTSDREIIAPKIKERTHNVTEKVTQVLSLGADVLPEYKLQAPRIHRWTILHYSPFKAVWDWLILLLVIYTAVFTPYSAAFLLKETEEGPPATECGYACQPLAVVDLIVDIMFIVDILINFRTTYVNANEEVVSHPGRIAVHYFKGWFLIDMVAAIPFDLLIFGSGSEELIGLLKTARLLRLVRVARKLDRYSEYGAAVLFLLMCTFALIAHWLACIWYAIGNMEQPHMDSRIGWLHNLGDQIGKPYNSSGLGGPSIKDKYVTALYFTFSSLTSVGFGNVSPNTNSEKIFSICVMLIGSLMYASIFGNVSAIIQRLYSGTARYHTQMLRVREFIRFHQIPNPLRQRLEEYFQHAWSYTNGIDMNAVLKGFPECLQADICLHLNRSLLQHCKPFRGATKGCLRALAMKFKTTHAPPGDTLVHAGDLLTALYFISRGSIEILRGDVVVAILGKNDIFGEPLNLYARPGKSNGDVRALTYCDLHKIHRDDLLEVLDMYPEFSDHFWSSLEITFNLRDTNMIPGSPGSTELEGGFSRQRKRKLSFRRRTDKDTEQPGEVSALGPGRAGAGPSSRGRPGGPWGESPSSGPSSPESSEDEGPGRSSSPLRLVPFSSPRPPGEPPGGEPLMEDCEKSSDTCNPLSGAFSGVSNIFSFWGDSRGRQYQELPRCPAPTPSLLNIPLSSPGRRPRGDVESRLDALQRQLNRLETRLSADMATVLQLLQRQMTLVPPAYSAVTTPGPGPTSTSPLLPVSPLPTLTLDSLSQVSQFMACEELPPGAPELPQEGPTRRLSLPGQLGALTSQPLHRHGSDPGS
Chain of Voltage-gated inwardly rectifying potassium channel KCNH2 (Q12809 whole entry): as above

Ki [1] [nM] | Ki [2] [nM] | Structure (SMILES) | inhibition at 1 µM [3] [%] | inhibition at 10 µM [4] [%] | other results
98 | 0.21 | O=C(c1cnccn1)[C@]12Cc3cnn(-c4ccc(F)cc4)c3C=C1CCN(S(=O)(=O)c1ccc(C(F)(F)F)cc1)C2 |  |  | 
260 | 0.33 | O=C(c1cncs1)[C@]12Cc3cnn(-c4ccc(F)cc4)c3C=C1CCN(S(=O)(=O)c1ccc(C(F)(F)F)cc1)C2 |  |  | 
18.5 | 0.21 | Cc1ccccc1S(=O)(=O)N1CCC2=Cc3c(cnn3-c3ccc(F)cc3)C[C@]2(C(=O)c2ccccn2)C1 | 26 | 45 | 
 |  | CCOC[C@]12Cc3cnn(-c4ccc(F)cc4)c3C=C1CCN(S(=O)(=O)c1ccc(C(F)(F)F)cc1)C2 |  |  | Activity [5]: Active
14 | 0.64 | O=C(c1ccccn1)[C@]12Cc3cnn(-c4ccc(F)cc4)c3C=C1CCN(S(=O)(=O)c1ccc(Cl)c(Cl)c1)C2 | 7 | 16 | IC50 [6]: > 10 µM; Efficacy [7]: 74%; Ki [8]: 150 nM; Cmax [9]: 437 ng/mL; Ki [10]: 8.5 nM; Activity [11]: Active; Activity [12]: Active
11 | 0.29 | O=C(c1ccccn1)[C@]12Cc3cnn(-c4ccc(F)cc4)c3C=C1CCN(S(=O)(=O)c1ccc(C(F)(F)F)c(F)c1)C2 | 8 | 17 | Cmax [9]: 322 ng/mL; clearance [13]: 28.7 mL/min/kg
15 | 0.14 | N#Cc1cccc(S(=O)(=O)N2CCC3=Cc4c(cnn4-c4ccc(F)cc4)C[C@]3(C(=O)c3ccccn3)C2)c1 | 27 | 42 | 
63 | 0.16 | O=C(c1cocn1)[C@]12Cc3cnn(-c4ccc(F)cc4)c3C=C1CCN(S(=O)(=O)c1ccc(C(F)(F)F)cc1)C2 |  |  | 
22 | 0.14 | O=C(c1cscn1)[C@]12Cc3cnn(-c4ccc(F)cc4)c3C=C1CCN(S(=O)(=O)c1ccc(C(F)(F)F)cc1)C2 |  |  | 
4.5 | 0.22 | Cc1ccc(S(=O)(=O)N2CCC3=Cc4c(cnn4-c4ccc(F)cc4)C[C@]3(C(=O)c3ccccn3)C2)cc1 | 34 | 59 | 
27 | 0.41 | O=C(c1cccs1)[C@]12Cc3cnn(-c4ccc(F)cc4)c3C=C1CCN(S(=O)(=O)c1ccc(C(F)(F)F)cc1)C2 |  |  | 

Structure (SMILES) | Ki [1] [nM] | Ki [2] [nM] | inhibition at 1 µM [3] [%] | inhibition at 10 µM [4] [%] | other results
O=C(c1ccccn1)[C@]12Cc3cnn(-c4ccc(F)cc4)c3C=C1CCN(S(=O)(=O)c1ccc(C(F)(F)F)cc1)C2 [DAZUCORILANT] |  | 0.16 |  |  | IC50 [6]: 5 µM; Ki [14]: 100 nM; Ki [8]: 13 nM; Ki [15]: 765 nM; EC50 [16]: 280 nM; EC50 [17]: 1600 nM; bioavailability [18]: 31%; Cmax [9]: 375 ng/mL; clearance [13]: 11 mL/min/kg; Activity [5]: Active; Activity [11]: Active; Activity [12]: inactive; Imax [19]: 62%; Imax [20]: 100%; Emax [21]: 51%; Emax [22]: 110%
